# Bioassay records deposited in PubChem BioAssay by several laboratories.
# Rows were chosen to be rich in hits. Some 0.74% of all compounds tested hit in one or more screens of this group.
# RGS16-Gao – modulates binding between human RGS16 and Galphao; O15492+P09471; bead-based flow cytometry RGS16-Galphao binding, fluorescence; actives lie on both sides; binding response (% of control), % at 10 µM; 0.38% of 220,000 active;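 note: Galphao activated by GDP with aluminum fluoride before binding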
# RGS7-Gao reg – modulates binding of RGS7 to human Galphao | Multiplexed bead flow cytometry; actives lie on both sides | binding response (% of control), % at 10 µM | 0.35% of 220,000 active | AID 1439; in the data active = binding response below about 49% or above about 150%; inconclusive = no clear call, values can overlap the other calls; inactive = in between;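 note: fluorescent Galphao held in activated GDP-AlF4 state binding bead-coupled RGS7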
# RGS8-Gao – modulates binding of RGS8 to human Galphao; multiplexed bead flow cytometry; actives lie on both sides; 0.34% of 220,000 active; response (percent of control binding), % at 10 µM; P09471; in the data active = response below about 60% or above about 140%; inactive = in between;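 note: Galphao activated as the GDP aluminium fluoride complex binding bead-coupled RGS8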
# Biofilm kill mix – mixture kills Candida albicans biofilm cells; inhibition, % at 7.6 µM; C. albicans biofilm persisters + clotrimazole, fluorescence viability; primary screen in compound mixtures of four per well; 0.02% of 120,000 active;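 active = inhibition above 30.3% in the primary screen of four-compound pools, then above 30% when the compound was retested; inconclusive = passed the primary limit but could not be retested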;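 note: compounds exposed to preformed 24 h biofilms for 48 h; 0% = untreated biofilm control and 100% = clotrimazole plus chlorhexidine kill blank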
#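 Test system: C. albicans CAF4-2 wild-type biofilms; buffer or medium: RPMI/MOPS medium, pH 7.0; schedule: 24 h biofilm formation, then 48 h compound exposure, 37 °C; detection: Alamar Blue fluorescence; measure: percent inhibition of biofilm viability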
# RGS4-Gao reg – modulates binding of RGS4 to human Galphao; 0.33% of 220,000 active; Multiplexed bead flow cytometry; actives lie on both sides; AID 1415; binding response (% of control), % at 10 µM; in the data active = binding response below about 49% or above about 150%; inactive = in between;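 note: fluorescent Galphao activated with aluminum fluoride binding bead-coupled RGS4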
# RGS-Gao – RGS4-Galphao interaction regulator (human); shares compounds with RGS16-Gao; multiplexed bead flow cytometry, RGS–Galpha-o binding; RGS4–Galpha-o binding response, % at 10 µM; 99% of 1,600 active; AID 1504;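 note: fluorescently labeled Galpha-o bound to GDP with aluminium fluoride binding biotinylated RGS beads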
# Biotin-avidin – interferes with biotinylated probe binding to avidin beads; shares compounds with RGS16-Gao; streptavidin beads, fluorescein-biotin binding, flow cytometry; inhibition, % at 10 µM; 1,700 tested, under 10 active; AID 1783;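 active = inhibition above 50%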;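 note: median green fluorescence of gated singlet beads compared with DMSO control wells; 0% = DMSO wells and 100% = complete loss of bead fluorescence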
# RGS8-Gao single – RGS8-Galphao interaction regulation, single point confirmation. shares compounds with RGS16-Gao. bead-based flow cytometry RGS8-Galphao binding, fluorescence; actives lie on both sides. binding response (% of control), % at 10 µM. 3% of 1,700 active. AID 1836; in the data active = binding response below about 72% or above about 130%; inactive = in between;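 note: Galphao activated as GDP AlF4 complex before binding bead RGS8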
# RGS7-Gao confirm – RGS7-Galphao interaction regulation, single point confirmation. shares compounds with RGS16-Gao. bead-based flow cytometry RGS7-Galphao binding; actives lie on both sides. response (percent of control binding), % at 10 µM. 7.8% of 1,700 active. AID 1837; in the data active = response below about 75% or above about 130%; inactive = in between;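 note: fluorescent Galphao activated with GDP and aluminum fluoride binding bead-coupled RGS7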
# RGS16-Gao single – confirmation of regulators of human RGS16-Galphao interaction; 4% of 1,700 active; bead-based flow cytometry, RGS16-Galphao binding; actives lie on both sides; shares compounds with RGS16-Gao; AID 1838; response (% of control binding), % at 10 µM; in the data active = response below about 74% or above about 130%; inactive = in between;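 note: Galphao activated as the GDP aluminium fluoride complex binding bead-coupled RGS16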
# RGS4-Gao confirm – confirmation of regulators of human RGS4-Galphao interaction; shares compounds with RGS16-Gao; RGS4-Galphao binding, multiplexed bead flow cytometry; actives lie on both sides; binding response (% of control), % at 10 µM; 4% of 1,700 active; AID 1840; in the data active = binding response below about 74% or above about 130%; inactive = in between
# RGS19-Gao conf – confirmation of regulators of human RGS19-Galphao interaction; 5% of 1,700 active; response (percent of control binding), % at 10 µM; shares compounds with RGS16-Gao; bead-based flow cytometry RGS19-Galphao binding; actives lie on both sides; in the data active = response below about 50% or above about 160%; inactive = in between;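 note: 100% = no compound control and 0% = blank background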
# Target sequence (P09471 whole entry, looked up): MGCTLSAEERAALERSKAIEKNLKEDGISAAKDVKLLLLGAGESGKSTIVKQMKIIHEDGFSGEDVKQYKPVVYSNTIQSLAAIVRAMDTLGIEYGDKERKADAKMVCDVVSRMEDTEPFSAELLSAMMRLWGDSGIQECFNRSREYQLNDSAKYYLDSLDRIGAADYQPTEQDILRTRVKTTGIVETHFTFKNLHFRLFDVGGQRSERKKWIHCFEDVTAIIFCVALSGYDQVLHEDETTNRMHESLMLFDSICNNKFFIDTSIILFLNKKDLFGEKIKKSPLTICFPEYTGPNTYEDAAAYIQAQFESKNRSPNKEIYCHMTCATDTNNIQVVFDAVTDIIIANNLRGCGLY
# Target sequence (P49795 whole entry, looked up): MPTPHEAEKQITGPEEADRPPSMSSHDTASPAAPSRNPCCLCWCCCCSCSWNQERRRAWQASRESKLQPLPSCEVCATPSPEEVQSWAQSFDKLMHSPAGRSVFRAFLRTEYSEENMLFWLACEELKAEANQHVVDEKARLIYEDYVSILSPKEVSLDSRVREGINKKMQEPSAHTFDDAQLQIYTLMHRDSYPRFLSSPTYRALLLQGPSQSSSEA
# Starred values were filed as active, the others as inactive; ? = inconclusive; . = no result given; [ ] = remark or other dose. Unless noted, the rule behind the calls is not given here.
SMILES,RGS16-Gao,RGS7-Gao reg,RGS8-Gao,Biofilm kill mix,RGS4-Gao reg,RGS-Gao,Biotin-avidin,RGS8-Gao single,RGS7-Gao confirm,RGS16-Gao single,RGS4-Gao confirm,RGS19-Gao conf
CN(C)CCCNC(=O)c1ccc(/C=N/O)nc1,9.7*,-11*,12*,8,6.1*,.,-1,102,105,101,102,99
O=C1CCc2cc(S(=O)(=O)NC(Cc3ccccc3)C(=O)N3CCN(c4ccccn4)CC3)ccc2N1 (stereo unspecified),100,96,101,4,101,.,.,.,.,.,.,.
COc1cc(C(=O)Nc2ccc(-n3cnnn3)c(C)c2)cc(OC)c1OC,24*,28*,41*,.,25*,.,0,108,106,117,105,121
Cc1ccc(CCNC(=O)C2CCC(=O)N2C(C)C)cc1 (stereo unspecified),107,100,98,.,101,.,.,.,.,.,.,.
c1ccc(Oc2cc(-c3ccccc3)nc(-c3ccccc3)n2)cc1,19*,18*,39*,19,27*,.,0,97,97,95,97,105
CC(C)CCn1c(CN2CCN(Cc3ccccc3)CC2)nc2c1c(=O)[nH]c(=O)n2C,357,126,145*[activator],.,135,135*,2,96,93,96,96,87
Nc1c(C(=O)NCC2CCCO2)sc2nc3c(c(-c4ccco4)c12)CC/C3=C\c1ccco1 (stereo unspecified),89,44*,71,10,73,73*,2,70*,52*,70*,75,24*
CCN(CC(=O)NCc1ccc(Cl)cc1)S(=O)(=O)c1ccc(NC(C)=O)cc1,101,?,100,11,100,.,.,.,.,.,.,.
COC(C(=O)Nc1ccc(S(=O)(=O)Nc2c(C)cccc2C)cc1)c1ccccc1 (stereo unspecified),106,102,100,3,102,.,.,.,.,.,.,.
O=C(COCC(=O)NCc1ccccc1)NCc1ccccc1,111,102,103,-4,99,.,.,.,.,.,.,.
CCOC(=O)c1c(C)nc(SCC(N)=O)c(C#N)c1-c1ccccc1,182*[activator],104,125,-14,111,111*,0,115,108,114,108,92
CC1CCCC(C)N1C(=O)CN1C(=O)C(C)(C)Oc2ccc(C(=O)NC3CCCC3)cc21 (stereo unspecified),.,.,.,.,.,.,0,100,102,101,101,98
Cc1nc(Cl)c(Cl)n1CCOc1ccccc1,-7.5*,?,6.8*,13,-14*,.,1,101,108,103,105,101
COC(=O)C1(Cc2ccccc2)NC(c2ccc(F)cc2)C2C(=O)N(C)C(=O)C21 (stereo unspecified),-7.0*,40*,38*,-5,32*,.,2,98,63*,89,72*,92
CCc1cc(C(=O)N2CCCC(C(=O)c3cccc4ccccc34)C2)n(C)n1 (stereo unspecified),103,102,100,1,99,.,.,.,.,.,.,.
CN(C)/C=C/C(=O)c1cnc(-c2ccccc2)s1,109,102,105,15,103,.,.,.,.,.,.,.
c1ccc(-c2nc(-c3ccco3)n3ccccc23)cc1,-2.4*,0.6*,7.9*,20,-6.6*,.,1,90,87,91,97,83
CCN(CC)c1ccc(N2C(=O)/C(=C\c3cccs3)SC2=S)cc1,.,.,.,.,.,.,1,95,90,93,93,109
